Calls of active or inactive are those of the source. The calls are words filed in the database; no cut-off is given here.
What was measured:
Integrin alpha-V/beta-3 = Integrin alpha-V/beta-3 (Homo sapiens, UniProt P05106+P06756); assay: Inhibition of human integrin alphav beta3 receptor by biotinylated vitronectin competitive binding assay; assay type: protein-complex assay
Summary of the method: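 Placenta-derived human αvβ3 adsorbed at 500 ng/mL in Tris buffer (2 mM CaCl2, 1 mM MgCl2 and MnCl2, pH 7.5), 1 h RT, then blocked with 1% albumin. Incubated 30 min with excess biotinylated vitronectin plus graded compound. Bound ligand detected with anti-biotin–alkaline phosphatase and p-nitrophenyl phosphate at 405 nm. IC50 taken from pooled dose-response curves of at least two experiments.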

[1] = target: Integrin alpha-IIb/beta-3 (Homo sapiens, UniProt P05106+P08514); assay: Inhibition of human integrin alpha2b beta3 receptor by fibrinogen competitive binding assay; assay type: protein-complex assay
Summary of the method: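 Platelet αIIbβ3, affinity-purified, adsorbed at 1 μg/mL in Tris buffer (2 mM CaCl2, 1 mM MgCl2 and MnCl2, pH 7.5) for 1 h at room temperature, then blocked with 1% albumin. Exposed 30 min to excess biotinylated fibrinogen with varied compound levels. Detection used anti-biotin–alkaline phosphatase and p-nitrophenyl phosphate, read at 405 nm. IC50 derived from at least two pooled dose-response experiments.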

Homo sapiens = species: Homo sapiens; assay: Selectivity index, ratio of IC50 for human integrin alpha2b beta3 receptor to IC50 for human integrin alphav beta3 receptor
HOP = assay: Inhibition of HOP cell adhesion on vitronectin coated plate by colorimetric method; assay type: functional, cell-based; details: Homo sapiens
Summary of the method: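 HOP cells (bone marrow stromal, second subculture) preincubated 1 h at 37 °C with compound (10-4 to 10-12 M final) in serum-free IMDM, then 100 μL of 32000 cells/mL seeded on wells coated with human plasma vitronectin (5 μg/mL); adhesion 30 min at 37 °C. Adherent cells read via p-nitrophenyl N-acetyl β-D-glucosaminide hydrolysis, 405 nm. Expressed as absorbance ratio to untreated cells; ≥2 experiments, n = 6 wells.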

IC50 (Integrin alpha-V/beta-3) | IC50 [1] | Ratio IC50 (Homo sapiens) | Compound | Activity (HOP)
1.7 nM | 7.3 nM | 4.3 | N=C(N)NCCCCOc1ccc(C[C@H](NS(=O)(=O)c2cccc(C(F)(F)F)c2)C(=O)O)cc1N | 
1.2 nM | 36 nM | 30 | Nc1cc(C[C@H](NS(=O)(=O)c2cccc(C(F)(F)F)c2)C(=O)O)ccc1OCCCNc1ccccn1 | 
0.8 nM | 38 nM | 47 | Cc1ccnc(NCCCCOc2ccc(C[C@H](NS(=O)(=O)c3cccc(C(F)(F)F)c3)C(=O)O)cc2NC(=O)COCCOCCOCCOCCOCCOCCN)c1 | 
0.5 nM | 61 nM | 122 | COCCOCCOCCOCC(=O)Nc1cc(C[C@H](NS(=O)(=O)c2cccc(C(F)(F)F)c2)C(=O)O)ccc1OCCCCNc1cc(C)ccn1 | 
1.1 nM | 355 nM | 323 | Nc1cc(C[C@H](NS(=O)(=O)c2cccc(C(F)(F)F)c2)C(=O)O)ccc1OCCCCc1ccc2c(n1)NCCC2 | 
1.7 nM | 121 nM | 71 | Cc1cccc(NCCCCOc2ccc(C[C@H](NS(=O)(=O)c3cccc(C(F)(F)F)c3)C(=O)O)cc2N)n1 | 
0.1 nM | 141 nM | 1410 | Nc1cc(C[C@H](NS(=O)(=O)c2cccc(C(F)(F)F)c2)C(=O)O)ccc1OCCCc1ccc2c(n1)NCCC2 | 
0.6 nM | 106 nM | 177 | Cc1ccnc(NCCCCOc2ccc(C[C@H](NS(=O)(=O)c3cccc(C(F)(F)F)c3)C(=O)O)cc2N)c1 | Active
 |  |  | N=C(N)NCCC[C@H](NC(=O)CN)C(=O)NCC(=O)N[C@@H](CC(=O)O)C(=O)N[C@@H](CO)C(=O)O | Active
0.7 nM | 38 nM | 54 | CC(=O)Nc1cc(C[C@H](NS(=O)(=O)c2cccc(C(F)(F)F)c2)C(=O)O)ccc1OCCCCNc1cc(C)ccn1 | 
428 nM | 154 nM | 0.35 | NCCCCOc1ccc(C[C@H](NS(=O)(=O)c2cccc(C(F)(F)F)c2)C(=O)O)cc1N | 
0.8 nM | 101 nM |  | Nc1cc(C[C@H](NS(=O)(=O)c2cccc(C(F)(F)F)c2)C(=O)O)ccc1OCCCCN=C1NCCCN1 | 
3.9 nM | 21.3 nM |  | Nc1cc(C[C@H](NS(=O)(=O)c2cccc(C(F)(F)F)c2)C(=O)O)ccc1OCCCN=C1NCCCN1 | 
7.6 nM | 27 nM |  | NC(N)=NCCCOc1ccc(C[C@H](NS(=O)(=O)c2cccc(C(F)(F)F)c2)C(=O)O)cc1N | 
 |  | 3.5 | N=C(N)NCCCOc1ccc(C[C@H](NS(=O)(=O)c2cccc(C(F)(F)F)c2)C(=O)O)cc1N | 
0.6 nM | 71 nM | 118 | CC(=O)Nc1cc(C[C@H](NS(=O)(=O)c2cccc(C(F)(F)F)c2)C(=O)O)ccc1OCCCc1ccc2c(n1)NCCC2 | Active
 |  | 5.5 | Nc1cc(C[C@H](NS(=O)(=O)c2cccc(C(F)(F)F)c2)C(=O)O)ccc1OCCCNC1=NCCCN1 | 
0.9 nM | 28 nM | 31 | Cc1ccnc(NCCCCOc2ccc(C[C@H](NS(=O)(=O)c3cccc(C(F)(F)F)c3)C(=O)O)cc2NC(=O)COCCOCCOCCN)c1 | 
138 nM | 429 nM | 3.1 | NCCCOc1ccc(C[C@H](NS(=O)(=O)c2cccc(C(F)(F)F)c2)C(=O)O)cc1N | 
 |  | 126 | Nc1cc(C[C@H](NS(=O)(=O)c2cccc(C(F)(F)F)c2)C(=O)O)ccc1OCCCCNC1=NCCCN1 | 
1.4 nM | 70 nM | 50 | Nc1cc(C[C@H](NS(=O)(=O)c2cccc(C(F)(F)F)c2)C(=O)O)ccc1OCCCCNc1ccccn1 | 

Reference: ChEMBL document CHEMBL1154662, “alphavbeta3 Integrin-targeting Arg-Gly-Asp (RGD) peptidomimetics containing oligoethylene glycol (OEG) spacers” (J Med Chem, 2009)
